Screening results as filed in PubChem BioAssay.
The list is not random: actives were taken first. Their share in the collection is about 3.1%.
CSC inhib: cancer stem cell viability inhibitors, primary screen, luminescence; actives 1.1% (n = 300,000); AID 2717, 2010; cancer stem cell-like cells viability; inhibition, % at 7.5 µM; in the data active = inhibition above about 75%; inconclusive = no clear call, values can overlap the other calls; tested in HMLE shEcad cells
A1 inh: caspase 3/7 activation in MEF A1-2A-BIM cells, primary screen, A1 inhibitor project, cell-based, luminescence, HTS | Caspase-Glo 3/7 luminescence, 3 h; percent of clofoctol response, vehicle zero | caspase activation, % (concentration not given with the values) | actives 0.066% (n = 330,000) | AID 2462, 2010;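 active = over half of replicate activation scores above 10%, or exactly half above 10 with the replicate mean above 10; inconclusive = replicate mean below 10 yet half the replicates above 10; inactive = over half of replicates below 10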
Beta cell apopt: inhibitors of cytokine-induced beta cell apoptosis, primary screen, luminescence; INS-1E cytokine-induced death, ATP luminescence, 48 h; percent of positive-control rescue, neutral wells zero; protection from apoptosis, % (no concentration beside the values); actives 0.8% (n = 300,000); AID 435005, 2010;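 active = Every replicate reaches about 75%, or at least half do and their mean reaches it too, limit read from the data; inconclusive = At least half of replicates reach the limit but their mean does not; inactive = Under half of replicates reach the limit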;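 note: higher means more ATP so stronger rescue from cytokine killing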
T cruzi repl: inhibitors of intracellular T. cruzi growth, primary screen, luminescence, NIH3T3 host cells; actives 1.4% (n = 300,000); T. cruzi beta-gal in NIH3T3, 90 h; inhibition, % (test concentration not listed); AID 1885, 2009;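 active = mean inhibition across valid replicates above about 55%, limit read from the data; inconclusive = mean below that limit but half or more replicates reach it; inactive = mean below it, under half of replicates reach it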;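 note: signal also drops with host cell toxicity which is not excluded here; higher percent means less beta-gal luminescence so fewer parasites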
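Assay system: NIH/3T3 host cells with β-galactosidase reporter T. cruzi; input: 5,000 host fibroblasts per well; compound: single 50 nL compound addition per well in DMSO; timing: ≥90 h infection period, 3 h prior cell attachment; measured by: GalScreen β-gal luminescence, detergent lysis, 60 min; evaluation: percent inhibition of parasite-derived β-gal signal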
TAG inh: inhibitors of triacylglycerol accumulation, primary screen, cell-based, uHTS, fluorescence, H9c2; inhibition, % at 12.5 µM; H9c2 cells, Nile Red lipid (TAG) fluorescence; cells loaded with 200 µM oleic acid; actives 0.66% (n = 230,000);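 active = pattern-corrected inhibition of lipid staining of at least 50% with the nuclear-stain viability signal not falling by more than 50%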
Calb FLC: C. albicans growth inhibition with fluconazole, primary screen, CaCi-2 strain, Alamar Blue fluorescence | C. albicans CaCi-2 (fluconazole-resistant clinical isolate) + fluconazole, 48 h | growth inhibition, % (concentration not given with the values) | actives 0.57% (n = 300,000) | AID 1979, 2009;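 active = growth inhibition above about 58% in most replicates, limit read from the data, passing the limit was not always enough; inconclusive = exactly half the replicates above a set limit; inactive = most replicates below a set limit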;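 note: all wells also contain fluconazole at 8 µg/ml as a sub-toxic cotreatment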
Of the large screens only hits and unclear results are named; the others gave an inactive call.

O=C(CCCn1cnc([N+](=O)[O-])n1)Nc1ccc(F)c(Cl)c1	T cruzi repl 60.3
C/C(Cn1nnc([N+](=O)[O-])n1)=N\NC(=O)c1ccncc1	T cruzi repl 57
c1ccc(N2CCN(c3nc(NCc4ccco4)c4ccccc4n3)CC2)cc1	T cruzi repl 55.1
Cc1ccc(OCC(O)Cn2c(N3CCCCC3)nc3c2c(=O)[nH]c(=O)n3C)cc1C (stereo unspecified)	none (no result: TAG inh)
CCOC(=O)c1ccc(S(=O)(=O)NCCNCc2ccccc2)cc1	none (no result: T cruzi repl, Calb FLC)
O=C1CC(=Nc2ccccc2)NN1c1ccccc1	CSC inhib 130
Cc1c(Cl)cccc1NC(=O)COC(=O)c1c2c(nc3ccccc13)CCN(Cc1ccccc1)C2	T cruzi repl 68 (no result: TAG inh)
C(=N\Nc1nc2ccccc2[nH]1)/c1ccc2ncccc2c1	CSC inhib 79.2 (no result: Beta cell apopt)
O=C(Nc1ccc(N2CCN(C(=O)c3ccc(Cl)cc3)CC2)cc1)c1ccc(Br)o1	T cruzi repl 69.9 (no result: CSC inhib, TAG inh)
COc1ccc(/C=N/Nc2cc(C)nc3ccc(OC)cc23)c(OC)c1	CSC inhib 101, Beta cell apopt 117, T cruzi repl 58 (no result: TAG inh)
CN(C1=C(NC(=O)c2ccccc2)C(=O)c2ccccc2C1=O)C1CCS(=O)(=O)C1 (stereo unspecified)	Beta cell apopt 97.3, Calb FLC inconclusive
CC(/C=N/Nc1nncc(=O)[nH]1)=C\c1ccccc1	none (no result: TAG inh)
O=C(c1ccc(Cl)cc1)N1CCOc2ccccc21	none (no result: TAG inh)
O=C1N[C@@H](Cc2c[nH]c3ccccc23)C(=O)N[C@H]1Cc1ccccc1	none (no result: CSC inhib, A1 inh, Beta cell apopt, T cruzi repl, Calb FLC)
CC(=O)c1cccc(NC(=O)c2ccc([N+](=O)[O-])o2)c1	none
CC(C)CCCCCCCCCCCCC(=O)NCC(=O)NC1C(O)C(O)C(Nc2ncnc3nc[nH]c23)OC1C(O)CO (stereo unspecified)	TAG inh 84.9 (no result: CSC inhib, A1 inh, Beta cell apopt, T cruzi repl, Calb FLC)
COc1ccc(Cc2noc(CN3CCCN(Cc4ccc(F)cc4)CC3)n2)cc1OC	T cruzi repl 78
COc1ccccc1NC(=O)N1CCCC1C(=O)NCCc1ccccc1 (stereo unspecified)	none (no result: TAG inh)
COc1ccc2[nH]c3c(c2c1)CCN1C(=O)N([C@@H](C)C(=O)NC2CC2)C(=O)[C@]31C	none (no result: TAG inh)
CC(=O)CSc1ccc(-c2nc3cc(C)c(C)cc3[nH]2)cn1	none
CN(C#N)c1nc(N2CCOCC2)nc(N2CCOCC2)n1	none (no result: CSC inhib)
C#CCN(C[C@@H]1[C@@H](OC(=O)NCc2ccccc2F)[C@@H](OC(=O)NCc2ccccc2F)Cn2c(=O)ccc(=O)n21)S(=O)(=O)c1ccc(C)cc1	TAG inh 69.3 (no result: CSC inhib, A1 inh, Beta cell apopt, T cruzi repl, Calb FLC)
Nc1ccc(N2CCCCCC2)cc1	none (no result: CSC inhib, T cruzi repl, TAG inh, Calb FLC)
COc1ccc(CNC(=O)CSc2nccn(-c3ccc(F)c(F)c3)c2=O)cc1	none
COc1ccc(NC(=O)c2ccc([N+](=O)[O-])o2)cc1	Calb FLC 103 (no result: Beta cell apopt)
COc1ccc(-c2nc(NC(=O)c3cc(C(C)(C)C)nn3C)sc2C)cc1	CSC inhib 80.9, Beta cell apopt 85.1, T cruzi repl 57.0 (no result: TAG inh)
CCN(CC)S(=O)(=O)c1ccc2oc(SCC(=O)Nc3cc(C)on3)nc2c1	T cruzi repl 60.4
CCN(CC)C(=O)CSc1nnc2nnc3cc(Cl)ccc3n12	T cruzi repl 58.9, Calb FLC inconclusive
CCOc1ccc2ncc(S(=O)(=O)c3ccccc3)c(N3CCN(c4ccccc4)CC3)c2c1	none
COc1cccc(/C=N/NC(=O)c2[nH]c(C)c(C(=O)N/N=C/c3cccc(OC)c3O)c2C)c1O	CSC inhib 92.6
NC(N)=N/N=C/c1cccc([N+](=O)[O-])c1O	A1 inh inconclusive, Calb FLC inconclusive
CCOC(=O)c1c(NC(C)=O)sc2c(OCCN(CC)CC)c(Br)ccc12	T cruzi repl 58
Oc1ccc(C[C@@H]2CNCCN2CCc2cccc(F)c2)cc1	none
O=C(Nc1nc(NC(=O)c2ccco2)n(-c2ccccc2)n1)c1ccccc1	Beta cell apopt 89 (no result: TAG inh)
COc1ccc(OC)c(C2C=C(C34CC5CC(CC(C5)C3)C4)NC(=S)N2)c1 (stereo unspecified)	T cruzi repl 64.5 (no result: TAG inh)
COCCCN1C(=O)C2C(C(=O)Nc3cccc(Cl)c3)C3C=CC2(O3)C1C(=O)NC1CCCCC1 (stereo unspecified)	none (no result: TAG inh)
O=C1NC(=S)SC1=Cc1ccccc1Cl	none (no result: CSC inhib, A1 inh, Beta cell apopt, T cruzi repl, Calb FLC)
CCOC(=O)c1ccc(-c2ccc(/C=N/NC(=O)CN(c3cccc(C)c3)S(C)(=O)=O)o2)cc1	A1 inh 17.4 (no result: TAG inh)
COc1cccc(NC(=O)/C=C/c2ccc(S(=O)(=O)N3CCOCC3)cc2)c1	none (no result: T cruzi repl, Calb FLC)
Cc1cc(C)c2c(N)c3ccccc3nc2n1	TAG inh 55
Cc1ccc(C)c(S(=O)(=O)N2CCN(CC(=O)NC(=O)NCc3ccccc3)CC2)c1	T cruzi repl 56
Cc1ccc(CC(=O)OC(C)C(=O)NC2CCCCC2C)cc1C (stereo unspecified)	none (no result: CSC inhib, T cruzi repl, Calb FLC)
CC(=O)Oc1c(Cl)cc(Cl)cc1/C=C/c1ccc2ccccc2n1	CSC inhib 109 (no result: TAG inh)
CCn1cc(/C=C/c2cc[n+](C)cc2)c2ccccc21	Beta cell apopt 85.2, T cruzi repl 54.7, Calb FLC 94.2 (no result: TAG inh)
CC1CC(=O)Nc2ccccc2N1C(=O)CSc1nnnn1C (stereo unspecified)	none (no result: T cruzi repl, Calb FLC)
CC1=CC=CC2=NC(=O)CC(C)(C(=O)N(CC(=O)NC3CCCC3)c3ccc(F)cc3)N12 (stereo unspecified)	none (no result: CSC inhib, TAG inh)
O=C(CN(C(=O)c1csnn1)c1ccc(F)c(Cl)c1)NC1CCCC1	none (no result: TAG inh)
CN(C)C(=S)Nc1nc2ccccc2s1	T cruzi repl 57 (no result: CSC inhib, A1 inh, Beta cell apopt)
COc1ccc(C(=O)C2CCCN(Cc3sc(N4CCCC4)nc3Cl)C2)c(OC)c1 (stereo unspecified)	T cruzi repl 63
CC(=O)c1ccc(S(=O)(=O)N2CCN(C(=O)c3cccc(S(=O)(=O)N4CC(C)OC(C)C4)c3)CC2)cc1 (stereo unspecified)	none (no result: CSC inhib, A1 inh, Beta cell apopt, T cruzi repl, Calb FLC)
CCC/C(O)=C1\C(=O)CC(C)(C)CC1=Nc1cccc([N+](=O)[O-])c1	none (no result: TAG inh)
Cc1cc(=O)[nH]c(N/N=C/c2ccccn2)n1	CSC inhib 107, Beta cell apopt 95 (no result: TAG inh)
Cc1cccc(/C=N/n2c(C3CCCCC3)n[nH]c2=S)c1	none (no result: CSC inhib, Beta cell apopt, TAG inh)
Cc1ccc(Nc2c(-c3ccccn3)nc3cccc(C)n23)cc1	CSC inhib inconclusive, Beta cell apopt 117, T cruzi repl 59, Calb FLC inconclusive
O=[N+]([O-])c1cc([N+](=O)[O-])c2c(=Nc3ccccc3)n(-c3ccccc3)n(O)c2c1	T cruzi repl 58
Cc1ccc(C)c(Cc2c(C)nc3c(C(=O)NCc4ccc5c(c4)OCO5)cnn3c2C)c1	CSC inhib 78, T cruzi repl 68 (no result: TAG inh)
CSc1ncnc2c1ccn2CC(=O)Nc1ccc(C)c(C)c1	none (no result: T cruzi repl, Calb FLC)
C/C(=N\NC(=O)c1ccccc1O)c1ccc(NC(=O)Cc2ccccc2)cc1	none
COc1cc(/C=C/C(=O)Nc2cccnc2)cc(OC)c1OC	Calb FLC 76 (no result: TAG inh)
CCOCc1nnc(NC(=O)c2c(-c3ccccc3)noc2C)s1	none (no result: CSC inhib, A1 inh, Beta cell apopt, TAG inh)
